# Assay outcomes (PubChem)
# CHOP inh: CHOP inhibition in unfolded protein response | CHO-K1 CHOP-promoter luciferase, tunicamycin-induced, 15-18 h | inhibition, % at 10 µM | hit rate 3.8% among 220,000 | AID 2732;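 active means compounds that reduced the stress-induced luciferase reporter signal by more than about 70% of percent inhibition, limit read from the data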;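 further: 0% = tunicamycin plus vehicle and 100% = wells without tunicamycin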
# Jurkat NFkB inh: inhibitors of the PMA/ionomycin-induced NF-kB reporter in Jurkat cells. PMA/ionomycin-induced NF-kB luciferase reporter, luminescence. inhibition, % at 4 µM. hit rate 0.53% among 330,000. AID 435003; in the data active means inhibition above about 50%
# UPR XBP1 act: activators of adaptive arm of unfolded protein response (XBP1). CHO-XBP1 luciferase reporter, IRE1-XBP1 UPR activation, luminescence; percent of tunicamycin response, DMSO as zero. activation, % at 20 µM. hit rate 0.33% among 330,000. AID 463104;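 active means versus positive control, 20 µM dose yields 30% or more activation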;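 further: 100% = tunicamycin at 10 µg/mL and 0% = DMSO only wells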
#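 assay system = CHO-XBP1 luciferase reporter cells | amount = 1000 cells/well | buffer or medium = F12 plus 10% FBS | compound dosing = single point, 20 µM final compound, 1% DMSO | incubation = 16-18 h cell attachment at 37 °C, then 6 h compound exposure | detection = Steady-Glo luminescence read | controls = tunicamycin 10 µg/mL and vehicle-only wells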
# 697 NFkB inh: inhibitors of the PMA/ionomycin-induced NF-kB reporter in 697 B cells; 697 B-cell NF-kB luciferase reporter, 16 h; inhibition, % at 4 µM; hit rate 0.33% among 330,000; AID 435022; in the data active means inhibition above about 35%
# UPR CHOP act: apoptotic UPR (CHOP) activation; CHO-CHOP luciferase reporter, luminescence; percent of tunicamycin response over DMSO baseline; activation, % at 10 µM; hit rate 0.34% among 330,000; AID 449763;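 active means at 10 µM dose, activation of 40% or more, normalized to positive control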;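 further: 100% = tunicamycin at 10 µg/mL and 0% = DMSO alone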
#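 Assay system: CHO-CHOP cells, stable luciferase reporter of PERK-eIF2a-CHOP signalling / Buffer or medium: F12 plus 10% serum / Compound dosing: one dose, 10 µM in 0.5% DMSO / Times: 6 h compound treatment, 37 °C / Technique: luciferase luminescence / Read-out: % reporter activation, DMSO baseline versus tunicamycin full activation / Benchmarks: tunicamycin and DMSO controls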
# Active calls of the source: *; . = no result shown. Only a selection was taken, and hits are over-represented in it overall.
SMILES,CHOP inh,Jurkat NFkB inh,UPR XBP1 act,697 NFkB inh,UPR CHOP act
C[C@H]1C2Cc3ccc(O)cc3C1(C)CCN2CC1CC1 (some centres not stated),-10,.,.,.,.
COc1ccc(-n2c(/C=C/c3ccc(O)c(OC)c3)nc3ccccc3c2=O)cc1,.,-15,2,15,4
Cc1cc(C)cc(N2C(=O)NC(=O)/C(=C\c3cccn3-c3ccc(Cl)cc3)C2=O)c1,30,13,-7,24,271*
CCC(=Nc1ccc2c(c1)CCC2)c1c(O)n(C2CCCCC2)c(=O)[nH]c1=O,76*,-4,0,-2,4
CCCC1(CCC)C(=O)NC(=Nc2ccccc2)NC1=O,14,4,5,9,1
CC(C)[C@H]1C(=O)O[C@H](C(C)C)C(=O)N(C)[C@@H](C(C)C)C(=O)O[C@H](C(C)C)C(=O)N(C)[C@@H](C(C)C)C(=O)O[C@H](C(C)C)C(=O)N1C,93*,10,5,-32,23
CCOc1cc(CNCCc2c[nH]c3ccccc23)cc(Cl)c1OCC,80*,-15,-1,-1,-1
Cc1nn(Cc2ccc(Cl)cc2Cl)c(Cl)c1C(=O)O,7,4,-2,3,-2
CCn1nc(/C=C/c2ccccc2)nc2c(=O)n(C)c(=O)nc1-2,105*,37,-10,-102,-5
CC(C)(C)C(=O)NC1CCSC1=O (configuration not stated),-15,3,-3,3,-2
Cc1nc2ccc(Cl)cc2c(=O)n1-c1cccc(Cl)c1,.,-9,-2,11,1
CCc1c(-c2ccccc2)nc2ccccc2c1C(=O)N1CCC2(CC1)OCCO2,.,0,7,0,-1
CCOC(=O)C1=C(N)Oc2cc(C)oc(=O)c2C12C(=O)N1c3c(cccc32)C(C)CC1(C)C (configuration not stated),83*,-13,-2,8,-1
NC(=O)CI,-11,.,.,.,.
CCCCn1c(N)c(C(=O)NCc2cccs2)c2nc3ccccc3nc21,92*,1,-2,0,-1
CCc1ccc(N2C(=O)NC(=O)/C(=C/c3cccn3CCOc3ccc(C(C)CC)cc3)C2=O)cc1 (configuration not stated),86*,2,22,-52,23
C[C@]12CCC3C(CC[C@H]4C[C@@H](O)CC[C@]34C)C1C[C@@H](Br)[C@@H]2O (some centres not stated),.,-5,0,-2,0
C[C@]12C=CC(=O)C=C1CC[C@@H]1C2CC[C@]2(C)OC(=O)CCC12 (some centres not stated),.,-2,0,3,1
C=CCn1c(O)c(C=NCCCOc2ccc(CC)cc2)c(=O)[nH]c1=S,77*,-3,-5,-10,-2
C[C@H]1O[C@H]1P(=O)(O)O,0,-2,-9,18,0
COc1cc2c(cc1C=O)OCO2,-4,4,1,-1,0
C/C1=C\[C@@H](C)C/C=C/[C@H]2[C@@H]3O[C@]3(C)[C@@H](C)[C@H]3[C@H](Cc4c[nH]c5ccccc45)NC(=O)[C@]32C(=O)/C=C/C(=O)[C@@H]1O,105*,12,-8,8,-9
CCC(=O)c1cn(Cc2ccc(C#N)cc2)c2ccccc12,22,-13,1,-13,0
CCCC(=O)NC(Oc1ccc(OC)cc1)C(Cl)(Cl)Cl (configuration not stated),4,-20,1,-20,3
O=c1[nH]c(=S)n(CCC2=CCCCC2)c(O)c1/C=N/Nc1ccccc1,73*,12,-4,14,1
SMILES,CHOP inh,Jurkat NFkB inh,UPR XBP1 act,697 NFkB inh,UPR CHOP act
COc1ccc2c(c1)C13CCCCC1C(C2)N(C)CC3 (configuration not stated),-7,.,.,.,.
CN(C)C=C1C(=O)N(C2CCCCC2)C(=O)N(C2CCCCC2)C1=O,77*,-3,5,8,3
COc1ccccc1/C=C1\C(=O)NC(=S)N(c2ccccc2)C1=O,.,-18,-6,16,1
CCCN1CCC[C@@H](c2cccc(C#N)c2)C1,-10,.,.,.,.
Cc1cccc(NP(=O)(Oc2ccccc2F)Oc2ccccc2F)c1,78*,.,.,.,.
Cc1ccc(/C=C2\C(=O)NC(=S)N(c3ccccc3F)C2=O)s1,107*,.,.,.,.
CC(C)C(=O)c1cn(Cc2ccccc2C#N)c2ccccc12,77*,9,-7,1,-3
CCCCn1c(NS(=O)(=O)c2ccc(C)cc2)c(C(=O)OCC)c2nc3ccccc3nc21,20,-3,8,13,1
Cc1c(C)c2ccc(OCC(=O)N3C[C@H]4C[C@@H](C3)c3cccc(=O)n3C4)cc2oc1=O,.,0,0,22,1
CC(=O)c1cn(Cc2ccccc2F)c2ccccc12,.,38,-2,11,5
Cc1nn(Cc2ccccc2)c(Cl)c1C(=O)OCC(=O)N1CCCC1,6,-8,4,3,1
CC(O)(CS(=O)(=O)c1cccc(C(F)(F)F)c1)C(=O)Nc1cccc(C(F)(F)F)c1 (configuration not stated),72*,3,-1,15,-2
CCOC(=O)C(O)(c1ccc(NC(=S)NC(=O)c2ccc(Cl)cc2Cl)c(C)c1)C(F)(F)F (configuration not stated),70*,11,0,-31,3
CCCCn1c(=O)c(C(=O)Nc2cccc(C)c2)c(O)c2ccccc21,.,7,-4,-5,2
CCn1c(O)c(N=Nc2ccc(S(=O)(=O)N3CCOCC3)cc2)c(=O)n(CC)c1=S,73*,10,-7,19,29
Cc1ccc(C)c(CN2CCC(n3nnc4cc(F)ccc43)CC2)c1,75*,12,-7,4,-1
O=c1[nH]c(=S)n(CCC2=CCCCC2)c(O)c1C=NC1CCN(Cc2ccccc2)CC1,81*,46,1,14,3
NCCCP(=O)(O)O,-35,.,.,.,.
O=C(/C=C/c1ccccc1)c1c(O)n(CCc2ccccc2)c(=O)[nH]c1=O,92*,-12,2,6,1
O=P(Nc1cccc(F)c1)(Oc1ccccc1F)Oc1ccccc1F,76*,7,-2,8,4
CC(C)CCn1c(=O)c(C(=O)Nc2ccccc2S(N)(=O)=O)c(O)c2ccccc21,92*,-1,6,-34,17
CCc1ccc(N2C(=O)NC(=O)/C(=C/c3cccn3CCOc3ccc(C)cc3)C2=O)cc1,90*,-7,8,-11,9
CCN(CC)Cc1c[nH]c2ccccc12,9,-4,-2,7,0
CC(=Nc1ccc2c(c1)CCC2)c1c(O)n(C2CCCCC2)c(=O)[nH]c1=O,87*,11,3,-9,1
CC(C)(C)NCC(O)c1ccccc1Cl (configuration not stated),33,.,.,.,.
CN(CC(=O)Nc1ccccc1-c1ccccc1)C1CCCCC1,83*,-10,-4,-4,-2
